Published values pooled from the literature.
Protocols differ between the studies behind these lines.
Target: Myosin light chain kinase 2, skeletal/cardiac muscle (MYLK2, Homo sapiens, UniProt Q9H1R3)

| Structure (SMILES) | assay | conditions | remaining binding [%] |
| --- | --- | --- | --- |
| c1cncc(-c2cccc(Nc3nccc(NC4CCCCC4)n3)c2)c1 | binding, competition with immobilised ligand | 10 µM | 70 |
| COc1ccnn2ncc(-c3ccnc(N(C)C)n3)c12 | binding | 1 µM | 96 |
| COc1cnc(Nc2cccc(S(N)(=O)=O)c2)nc1N1CCN(c2ccccc2)CC1 | binding, competition with immobilised ligand | 1 µM | 100 |
| Cc1cnn2ncc(-c3ccnc(N(C)C)n3)c2c1 | binding | 1 µM | 100 |
| O=C(NCCCN1CCOCC1)c1ccc(Nc2ncc(Cl)c(-c3ccc(Cl)s3)n2)cc1 | binding, competition with immobilised ligand | 1 µM | 12 |
| O=C(Nc1c[nH]nc1C(=O)NC1CCNCC1)c1cc(F)cc(F)c1 | binding, competition with immobilised ligand | 1 µM | 88 |
| CS(=O)(=O)c1cc(C2(NC(=O)c3cncc4c3cnn4-c3ccc(F)cc3)CC2)ccn1 | cell-free assay, competition with immobilised ligand | 1 µM | 100 |
| CN(CCCC(F)(F)F)c1nccc(-c2cnn3ncccc23)n1 | binding | 1 µM | 98 |
| CCC(=O)N[C@@H]1CC[C@H](C(=O)N(C)c2ccc(-c3nc4ccccc4o3)cc2)C1 | cell-free assay, competition with immobilised ligand | 1 µM | 79 |
| Nc1ncc2c(n1)-c1c([nH]c3ccc(C#CC4CC4)cc13)CCCC2 | binding, competition with immobilised ligand | 1 µM | 100 |
| COc1ccc2cc(OCC3(C(=O)O)CN(C(=O)c4ccc(F)cc4)C3)ccc2c1 | cell-free assay, competition with immobilised ligand | 1 µM | 100 |
| C[C@@H](c1ccc(-n2cnc3c(N)ncnc32)cc1)N1CCc2nn(C)c(Cc3ccccc3)c2C1=O | binding, competition with immobilised ligand | 0.1 µM | 85 |
| CN(C)c1ncc(F)c(-c2cnn3ncccc23)n1 | binding | 1 µM | 100 |
| CCOC(=O)c1cc2cc(-c3cc(C(=O)NCc4ccc(C(=O)O)cc4)nn3C)ccc2[nH]1 | cell-free assay, competition with immobilised ligand | 0.1 µM | 89 |
| C[C@@H]1CCN(c2nccc(-c3cnn4ncccc34)n2)C1 | binding | 1 µM | 86 |
| O=C(NCCCN1CCOCC1)c1ccc(Nc2nccc(-c3cc4ccccc4s3)n2)cc1 | binding, competition with immobilised ligand | 1 µM | 9.1 |
| CC(=O)C1=C(C)N(c2cccc(C(F)(F)F)c2)C(=O)N[C@@H]1c1ccc(C#N)nc1 | cell-free assay, competition with immobilised ligand | 1 µM | 100 |
| O=C(c1ccc(Nc2ncc(Cl)c(-c3cc4ccccc4s3)n2)cc1)N1CCC(N2CCCC2)CC1 | binding, competition with immobilised ligand | 1 µM | 1.2 |
| CN(C)CC#Cc1ccc(OCCCc2sc(N3CCc4cccc(C(=O)Nc5nc6ccccc6s5)c4C3)nc2C(=O)O)c(F)c1 | cell-free assay, competition with immobilised ligand | 1 µM | 100 |
| N[C@@H]1CCN(c2nccc(-c3cnn4ncccc34)n2)C1 | binding | 1 µM | 98 |
